# S1P4 ag – agonists of human S1P4 receptor. O95977. S1P4-expressing cell line, agonist reporter assay. activation, % at 4.98 µM. 220,000 tested, 0.35% active. AID 1509; in the data active means activation above about 11%;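 further: 0% = DMSO vehicle and 100% = reference agonist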
# Target sequence (O95977 whole entry, looked up): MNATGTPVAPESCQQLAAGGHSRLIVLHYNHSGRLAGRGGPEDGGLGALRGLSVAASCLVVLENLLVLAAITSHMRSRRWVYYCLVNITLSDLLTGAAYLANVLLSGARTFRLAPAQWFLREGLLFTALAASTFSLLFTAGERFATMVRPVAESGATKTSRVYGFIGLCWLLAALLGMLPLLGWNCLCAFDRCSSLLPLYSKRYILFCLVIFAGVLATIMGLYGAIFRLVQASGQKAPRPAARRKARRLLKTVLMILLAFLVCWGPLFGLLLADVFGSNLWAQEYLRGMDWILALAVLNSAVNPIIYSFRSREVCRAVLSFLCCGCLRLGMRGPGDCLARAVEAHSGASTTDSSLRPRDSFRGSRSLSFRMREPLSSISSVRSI
# TNAP inh no acc – blocks human TNAP activity with no phosphate acceptor present; P05186; purified TNAP, CDP-star luminescence, 30 min; AID 1012; 200,000 tested, 0.26% active; inhibition, % at 20 µM;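 active means tissue-nonspecific alkaline phosphatase inhibition above about 50% at 20 µM in the single-dose screen, limit read from the data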;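 further: 0% = DMSO negative control and 100% = EDTA positive control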
# S1P3 antag – S1P3 (human) receptor antagonism | Q99500 | CHO S1P3 NFAT-BLA reporter, FRET fluorescence, antagonist mode | inhibition, % at 4.98 µM | 170,000 tested, 0.27% active | AID 485;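 active means inhibition above the plate cutoff, the mean inhibition of test wells on that plate plus 3 SD, cut at about 28% in these data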;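 further: cells challenged with S1P at its EC80 of 0.8 µM; blue over green emission ratio from cleaved BLA substrate after 4 h stimulation; 0% = S1P-stimulated wells and 100% = unstimulated DMSO-only wells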
# S1P4 antag – blocks the human S1P4 receptor. O95977. S1P4-expressing cells, antagonist mode, reporter read-out. inhibition, % at 4.98 µM. 220,000 tested, 0.26% active; in the data active means inhibition above about 29%;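 further: 0% = wells stimulated with agonist and 100% = vehicle wells without agonist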
# TNAP act hi DEA – increases human TNAP activity under high phosphate acceptor concentration; P05186; purified TNAP, CDP-star luminescence, 1 M DEA, 30 min; stronger effect = higher value; 0 = EDTA background, 1 = DMSO-only activity; activation factor at 20 µM; 200,000 tested, under 10 active; AID 1136;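 active means activation factor at least 2 at 20 µM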
#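 Assay system: human TNAP; Input: enzyme diluted 1/800 final; Reagent: CDP-star luminogenic substrate at 100 µM final; Timing: 30 min, room temperature; Signal: luminescence; Evaluation: TNAP activation factor scaled between EDTA and DMSO control wells.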
# TNAP inh hi DEA – blocks human TNAP under high phosphate acceptor concentration | AID 1135 | purified TNAP, CDP-star luminescence, 1 M DEA | P05186 | 200,000 tested, 0.03% active | inhibition, % at 20 µM;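 active means over 50% inhibition of tissue-nonspecific alkaline phosphatase at 20 µM in the single-dose screen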;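 further: plate controls were DMSO wells for no effect and EDTA-quenched wells as full inhibition for full effect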
# S1P4 antag conf – human S1P4 antagonism, confirmation. shares compounds with S1P4 antag. S1P4-expressing cell line, antagonist mode, reporter read-out. inhibition, % at 4.98 µM. 520 tested, 71% active; in the data active means inhibition above about 30%
# S1P1 antag – human S1P1 antagonism as S1P4 antagonist counter-screen | shares compounds with S1P4 antag | cell-based S1P1 antagonist counterscreen, inhibition | inhibition, % at 4.98 µM | 520 tested, 37% active | AID 1564; in the data active means inhibition above about 40%;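 further: receptor stimulated with S1P near its EC80; 0% = agonist stimulated wells and 100% = vehicle only wells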
# The depositor's hits bear a star; nt = no result given. In the library only some 1.1% were active in any assay of this set; here they are far more common.
SMILES,S1P4 ag,TNAP inh no acc,S1P3 antag,S1P4 antag,TNAP act hi DEA,TNAP inh hi DEA,S1P4 antag conf,S1P1 antag
CC(=O)Oc1ccc(/C=C2/Oc3ccccc3C2=O)cc1,1.2,nt,2.2,-0.8,nt,nt,nt,nt
CC(Nc1ccc(F)cc1F)C(=O)NC(=O)NC1CCCCC1 (configuration not stated),1.8,-7.9,-10.9,30.2*,1,2.2,-3.7,15.1
COC(=O)c1nn(-c2ccc(OC)cc2)c(=O)cc1O,1.1,1.1,0.7,-8.7,1,-2.3,nt,nt
Cc1[nH]c2ccccc2c1/C=N/Nc1nc2ccccc2[nH]1,1.2,nt,22.8,49.8*,nt,nt,56.8*,26.8
N/C(=N/OC(=O)c1ccccc1Cl)c1ncc([N+](=O)[O-])s1,1.1,nt,9.7,33.7*,nt,nt,27.7,38.3
Cc1ccc(C)c(C(=O)CCC(=O)O)c1,-0.2,nt,14.4,2.1,nt,nt,nt,nt
COCCn1c(SCC(=O)Nc2sccc2C(N)=O)nnc1-c1ccncc1,0.7,-18.1,-16.4,-11.3,1,-4.3,nt,nt
CC(C)C(=O)NCc1cc(-c2ccccc2)no1,0.7,-9.4,-12.9,5.1,1.1,-5.3,nt,nt
CCOC(=O)/C(=C\c1ccc(OC(F)F)cc1)C1=Nn2c(nnc2-c2ccc(Cl)cc2)SC1,-0.3,1.6,0.9,30.6*,1,-0.1,119.0*,86.5*
COc1ccc(-c2cc(-c3ccccc3)c(C#N)c(S(C)=O)n2)cc1 (configuration not stated),-3.9,-14.7,nt,54.0*,1.1,-8.9,85.2*,19.3
Cc1ccc(SCc2cc(=O)[nH]c(/N=C(\N)Nc3ccc(C)c(C)c3)n2)cc1,0.7,-17.3,nt,-3.4,1,-4.7,nt,nt
COc1ccc(-c2nn(-c3ccccc3)cc2CN(C)CCn2ccnc2C)c(F)c1,2.4,nt,-3.2,-18.4,nt,nt,nt,nt
CN(C(=O)COC(=O)c1nc(Cl)c(Cl)c(Cl)c1Cl)C1CCS(=O)(=O)C1 (configuration not stated),1.0,-2.7,2.2,39.5*,1,-1.6,73.8*,8.9
CCN(CC)CCN(C(=O)c1ccc(CN2CCCCC2)o1)C(C(=O)NC1CCCCC1)c1ccc(F)cc1 (configuration not stated),0.4,-28.9,-9.8,-5.2,1.1,-9.4,nt,nt
N#Cc1ccc(/C=C/C(=O)c2cccnc2)cc1,0.6,-3.0,-4.6,44.3*,1,-0.3,53.5*,52.3*
Cc1ccc(C(=O)Nc2cc([N+](=O)[O-])ccc2C)cc1,1.8,-16.6,1.2,-17.9,1.1,-5.3,nt,nt
COc1cccc(CN2CCN(c3nc4nonc4nc3N3CCCCC3)CC2=O)c1,-1.1,-4.6,13.6,11.9,1.1,-6.5,nt,nt
O=C(N/N=C/c1ccsc1)c1ccc2ccccc2n1,0.7,-31.8,-7.9,-1.8,1.1,-5.0,nt,nt
CCC(C)[C@@H](NC(=O)OC(C)(C)C)c1nnc(S(=O)(=O)Cc2cccc(C)c2)o1 (some centres not stated),-4.4,-7.6,-9.1,76.4*,1.1,-8.5,108.9*,31.2
O=[N+]([O-])c1ccc(N=Nc2c(Cl)cc(O)cc2Cl)cc1,0.6,nt,2.9,30.9*,nt,nt,67.3*,18.4
N=C1SCC(=O)N1c1ncc(Cc2ccccc2Cl)s1,1.1,-26.4,-3.6,48.2*,1,-0.5,94.0*,98.1*
Cc1cc(C(=O)CSc2nnc(-c3ccccc3)n2C)c(C)n1C,-0.5,2.5,5.8,-11.9,1,-4.5,nt,nt
O=C1Nc2ccccc2/C1=C/C(=O)c1cccs1,0.1,-3.0,nt,37.9*,1,-2.3,64.0*,46.8*
Cc1cc(C)c(O)c(-c2cc(C(=O)Nc3c(C)n(C)n(-c4ccccc4)c3=O)[nH]n2)c1,-1.5,nt,5.8,15.2,nt,nt,nt,nt
Nc1cccc(C(=O)O)c1,3.3,-12.1,-8.4,-16.2,1,0.4,nt,nt
SMILES,S1P4 ag,TNAP inh no acc,S1P3 antag,S1P4 antag,TNAP act hi DEA,TNAP inh hi DEA,S1P4 antag conf,S1P1 antag
C[N+]1=C(/C=C/Nc2ccccc2Cl)C(C)(C)c2ccccc21,2.9,-7.2,-10.3,-11.2,1,-2.0,nt,nt
O=C(Nc1cccc(NC(=O)c2cccs2)c1)c1ccc([N+](=O)[O-])o1,-1.6,nt,11.9,55.6*,nt,nt,65.7*,62.0*
CCc1nnc(N/N=C/c2c(C)[nH]c3ccccc23)n1N,-0.1,-15.7,11.4,96.7*,1.1,-5.6,3.7,2.7
Nc1ncnc2nc(Sc3ccc(Cl)cc3)[nH]c12,-0.6,14.6,17.2,0.2,1,-4.0,nt,nt
COc1ccc(/C=C/C(=O)c2cc(F)ccc2OC(=O)c2ccccc2OC)cc1OC,0.7,-7.4,25.6,47.4*,1,0.7,81.9*,98.9*
COc1ccc(-c2[nH]ncc2CN2CCC(OCc3ccccn3)CC2)c(F)c1,0.7,nt,-23.2,-1.4,nt,nt,nt,nt
Cc1cc(NC(=O)c2ccccc2-c2ccccc2)ccc1Br,-0.9,-13.4,-0.9,37.0*,1.1,-7.9,31.6*,13.8
COc1cc(NC(=S)N2CCN(c3ccccn3)CC2)cc(OC)c1OC,-0.6,-6.2,7.8,3.9,1.1,-8.2,nt,nt
N/C(CSc1ncccc1C(F)(F)F)=N\O,0.6,nt,-2.0,2.9,nt,nt,nt,nt
Cc1c(Cl)cccc1NC(=O)c1cc(-c2ccccc2O)n[nH]1,0.4,-51.1,nt,16.1,1,0.7,nt,nt
Cc1ccc(S(=O)(=O)Nc2cccc3cccnc23)cc1,4.1,-12.6,nt,41.6*,1.1,-8.7,109.9*,98.0*
c1ccc(CN2CCN(c3nc(N4CCOCC4)c4ccccc4n3)CC2)cc1,0.1,nt,nt,36.2*,nt,nt,8.3,34.1
O=C(Nc1ccccc1C(=O)NCc1ccco1)c1ccccc1,-0.4,-4.9,14.1,-8.5,1,1.5,nt,nt
Nc1cccc2c1C(=O)N(C(=O)c1cccc(S(=O)(=O)N3CCCC3)c1)C2=O,-1.0,-5.4,nt,31.4*,1,-1.9,18.4,22.8
O=C1c2cccc3c([N+](=O)[O-])ccc(c23)C(=O)N1c1ccccn1,-3.0,-8.7,nt,104.7*,1,0.4,112.8*,151.2*
CCOC(=O)C1=NOC2COC3(CCN(c4ncccn4)CC3)OCC12 (configuration not stated),1.8,-6.2,-4.6,-12.7,1,-1.7,nt,nt
Cc1cc(NC2CCCCC2)nc2ccccc12,-0.5,-9.9,-9.9,30.3*,1,-2.1,17.9,55.1*
O=c1oc2ccccc2c(NCc2ccccc2F)c1[N+](=O)[O-],1.9,5.0,-6.4,-6.4,1,-0.4,nt,nt
O=C(CCC1CCCCC1)NCc1ccc(F)cc1,-0.3,-3.9,0.4,-1.1,1,-0.9,nt,nt
